Activity calls are given as the source filed them. The rule behind the calls is not given here.
Key:
Rattus norvegicus [1] = species on record: Rattus norvegicus; assay: Neuroprotective activity against oxygen glucose deprivation/reperfusion-induced Wistar rat cortical brain assessed as concentration required to reduce glutamate release by measuring efficacy window; format: functional
Summary of the method: (§1)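 Male Wistar rat cortical slices (400 μm) in oxygenated ACSF, pH 7.4, 1 h at room temperature, then 30 min at 37 °C. OGD for 30 min in glucose-free ACSF with 11 mM sucrose under 95% N₂/5% CO₂. Compound added in the reoxygenation buffer. Glutamate and LDH release measured. Mean ± SEM of at least four experiments, ANOVA with Dunnett test.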

Rattus norvegicus [2] = species on record: Rattus norvegicus; assay: Neuroprotective activity against oxygen glucose deprivation/reperfusion-induced Wistar rat cortical brain assessed as concentration required to reduce LDH release by measuring efficacy window; format: functional; summary of the method: as §1
SH-SY5Y [3] = assay: Neuroprotective activity against glutamate-induced toxicity in human SH-SY5Y cells assessed as reduction in sub G0/G1 phase cells at 10 uM pretreated for 1 hr followed by glutamate challenge measured after 24 hrs by propidium staining based flow cytometry; format: functional, cell-based; details: time 25.0 hrs
Summary of the method: (§2)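 SH-SY5Y cells (2.5 x 10⁵ cells/mL) pretreated 1 h with compound, then given glutamate 50 mM for 24 h. Cells fixed in 70% ethanol (30 min, 4 °C), held at -20 °C for at least 24 h, stained with propidium iodide. Flow cytometry on at least 1x10⁴ cells, cell-cycle phases and sub-G₀/G₁ fraction quantified. 4 independent experiments.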

Rattus norvegicus [4] = species on record: Rattus norvegicus; assay: Neuroprotective activity against oxygen glucose deprivation/reperfusion-induced Wistar rat cortical brain assessed as reduction in glutamate release relative to control; format: functional; set-up: concentration or dose not given beside the values; summary of the method: as §1
Rattus norvegicus [5] = species on record: Rattus norvegicus; assay: Neuroprotective activity against oxygen glucose deprivation/reperfusion-induced Wistar rat cortical brain assessed as reduction in LDH release relative to control; format: functional; set-up: concentration or dose not given beside the values; summary of the method: as §1
SH-SY5Y [6] = assay: Neuroprotective activity against glutamate-induced toxicity in human SH-SY5Y cells assessed as reduction in cell detachment at 10 uM pretreated for 1 hr followed by glutamate challenge measured after 24 hrs by phase-contrast light microscopic analysis; format: functional, cell-based; details: time 25.0 hrs
Summary of the method: (§3)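 SH-SY5Y cells attached 24 h, then pretreated 1 h with compound (0.1-10 μM) before glutamate 50 mM for 24 h. Viability by MTT. Morphology under phase-contrast microscope, scored by the USP 28 grade scale (0-4). Mean ± SEM of 4 independent experiments run in triplicate or quadruplicate, ANOVA with Dunnett test.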

SH-SY5Y [7] = assay: Neuroprotective activity against glutamate-induced toxicity in human SH-SY5Y cells assessed as reduction in grade 2 to 3 toxicity at 10 uM pretreated for 1 hr followed by glutamate challenge measured after 24 hrs by phase-contrast light microscopic analysis; format: functional, cell-based; details: time 25.0 hrs; summary of the method: as §3
SH-SY5Y [8] = assay: Neuroprotective activity against glutamate-induced toxicity in human SH-SY5Y cells assessed as reduction in condensed and fragmented nuclei at 10 uM pretreated for 1 hr followed by glutamate challenge measured after 24 hrs by DAPI staining based assay (reference value: 16.9 +/- 1.5%); format: functional, cell-based; details: time 25.0 hrs
Summary of the method: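 Cells pretreated 1 h with compound (0.1-10 μM), then glutamate 50 mM for 24 h. DAPI staining; cells with condensed or fragmented nuclei scored as apoptotic, reported as percentage. Mean ± SEM of 4 independent experiments.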

SH-SY5Y [9] = assay: Neuroprotective activity against glutamate-induced toxicity in human SH-SY5Y cells assessed as reduction in ROS production measured after 24 hrs by DCFH-DA staining based assay; format: functional, cell-based; details: dose 0.1-10 µM
Summary of the method: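 Human SH-SY5Y neuroblastoma cells were preloaded with DCFH-DA (5 μM, 30 min) and washed in PBS. They were then pretreated for 1 h with compound (0.1-10 μM; DMSO stock diluted in PBS, final DMSO <0.01%) and challenged with glutamate (50 mM). Fluorescence (ex 485/em 535 nm) was read at 24 h and expressed as % inhibition of glutamate-induced ROS. Data are mean ± SEM of 4 experiments run in triplicate or quadruplicate.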

SH-SY5Y [10] = assay: Neuroprotective activity against glutamate-induced toxicity in human SH-SY5Y cells assessed as reduction in ROS production at 10 uM measured after 24 hrs by DCFH-DA staining based assay relative to control; format: functional; set-up: scale not given: the % may be the effect or the level left
Summary of the method: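 SH-SY5Y cells loaded with DCFH-DA (5 μM, 30 min) and washed before treatment. Pretreated 1 h with compound (0.1-10 μM), then glutamate 50 mM. Fluorescence (ex 485/em 535 nm) read at 1 h or 24 h and expressed as % inhibition of glutamate-induced ROS. 4 independent experiments.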

SH-SY5Y [11] = assay: Neuroprotective activity against 6-OHDA-induced toxicity in human SH-SY5Y cells assessed as increase in cell viability at 10 uM pretreated for 1 hr followed by 6-OHDA challenge measured after 2 hrs by MTT assay; format: functional, cell-based; details: time 3.0 hrs
Summary of the method: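 SH-SY5Y cells attached 24 h, then pretreated 1 h with compound (0.1-10 μM) and challenged with 6-OHDA 55 μM for 2 h. 6-OHDA made fresh in nitrogen-gassed 5 μM ascorbic acid, and controls received medium with ascorbic acid. Viability by MTT. Mean ± SEM of 4 independent experiments run in triplicate or quadruplicate, ANOVA with Dunnett test.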

SH-SY5Y [12] = assay: Neuroprotective activity against 6-OHDA-induced toxicity in human SH-SY5Y cells assessed as reduction in ROS production by DCFH-DA staining based assay; format: functional, cell-based; details: dose 0.1-10 µM
Summary of the method: (§4)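 SH-SY5Y cells loaded with DCFH-DA (5 μM, 30 min) and washed. Pretreated 1 h with compound (0.1-10 μM), then 6-OHDA 55 μM. Fluorescence (ex 485/em 535 nm) read at 1 h or 24 h and expressed as % inhibition of 6-OHDA-induced ROS. 4 independent experiments.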

SH-SY5Y [13] = assay: Neuroprotective activity against 6-OHDA-induced toxicity in human SH-SY5Y cells assessed as reduction in condensed and fragmented nuclei at 0.1 uM pretreated for 1 hr followed by 6-OHDA challenge measured after 2 hrs by DAPI staining based assay relative to control; format: functional, cell-based; details: time 3.0 hrs
SH-SY5Y [14] = assay: Neuroprotective activity against 6-OHDA-induced toxicity in human SH-SY5Y cells assessed as reduction in ROS production at 0.1 uM pretreated for 1 hr followed by 6-OHDA challenge measured after 2 hrs by DCFH-DA staining based assay; format: functional, cell-based; details: time 3.0 hrs
Rattus norvegicus [15] = species on record: Rattus norvegicus; assay: Inhibition of transient voltage-dependent sodium current in Wistar rat brain piriform cortex layer at 50 uM by whole cell patch clamp method relative to control; format: functional
SH-SY5Y [16] = assay: Neuroprotective activity against glutamate-induced toxicity in human SH-SY5Y cells assessed as reduction in G0/G1 phase cells at 10 uM pretreated for 1 hr followed by glutamate challenge measured after 24 hrs by propidium staining based flow cytometry; format: functional, cell-based; details: time 25.0 hrs; summary of the method: as §2
Rattus norvegicus [17] = species on record: Rattus norvegicus; assay: Inhibition of high voltage-activated calcium current in Wistar rat brain piriform cortex assessed as blockade of barium current by whole cell patch clamp method; format: functional
Summary of the method: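 Acutely dissociated P15-P22 Wistar rat piriform cortex neurons recorded whole-cell at holding -70 mV. 5 mM Ba²⁺ was the charge carrier, with a Cs methanesulfonate pipette. HVA currents evoked by step or ramp protocols from -60 mV. Compound applied by local perfusion (DMSO 0.02-0.67%). Peak I_Ba amplitude tracked over time, and concentration-response fitted with the sum of two Hill functions.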

SH-SY5Y [18] = assay: Neuroprotective activity against 6-OHDA-induced toxicity in human SH-SY5Y cells assessed as reduction in ROS production at 0.1 to 10 uM by DCFH-DA staining based assay; format: functional, cell-based; details: dose 0.1-10 µM, TDE = time-dependent effect; summary of the method: as §4
Rattus norvegicus [19] = species on record: Rattus norvegicus; assay: Neuroprotective activity against oxygen glucose deprivation/reperfusion-induced Wistar rat cortical brain assessed as reduction in glutamate release by measuring minimal effective concentration; format: functional; summary of the method: as §1

IC50 (Rattus norvegicus [17]) [µM] | Compound | Efficacy (Rattus norvegicus [1]) [µM] | Efficacy (Rattus norvegicus [2]) [µM] | Activity (SH-SY5Y [3]) | Activity (Rattus norvegicus [4]) [%] | Activity (Rattus norvegicus [5]) [%] | Activity (SH-SY5Y [6]) | Activity (SH-SY5Y [7]) | Activity (SH-SY5Y [8]) | Activity (SH-SY5Y [9]) | Activity (SH-SY5Y [10]) [%] | Activity (SH-SY5Y [11]) | Activity (SH-SY5Y [12]) | Activity (SH-SY5Y [13]) | Activity (SH-SY5Y [14]) | inhibition in vivo at 50 µM (Rattus norvegicus [15]) [%] | Activity (SH-SY5Y [16]) | Activity (SH-SY5Y [18]) | MEC (Rattus norvegicus [19]) [µM]
5.4 | CCN(CC)/C(C)=N/C1=Nc2ccccc2CS1 | 0.1 | 0.1 | Active | 100 | 72.4 | Active | Active | Active | Dose-Dependent Effect | 20 | Active | Dose-Dependent Effect | Active | Active | 51.9 | Active | Tde | 0.1
4.4 | CCCN(CCC)/C(C)=N/C1=Nc2ccccc2CS1 | 0.1 | 0.1 | Active | 90.5 | 58.2 | Active | Active | Active | Dose-Dependent Effect | 20 | Active | Dose-Dependent Effect | Active | Active | 15.9 | Active | Tde | 1

Source: ChEMBL document CHEMBL5260794, “Synthesis and biological evaluation of a new class of benzothiazines as neuroprotective agents” (Eur J Med Chem, 2017)
